Results: ChEMBL document CHEMBL4825662 (J Med Chem, 2021)
Converted amounts (≈) assume the structure as drawn. Values belong to the compound of their own block, whether it stands above or below them.

Assays:
[1] = system: Human orthopneumovirus; assay: Antiviral activity against Respiratory syncytial virus A2 infected in human Hep2 cells by Plaque reduction assay; format: functional, organism-based; settings: A2, HEp-2
Procedure, shortened: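 Hep2 cells were infected with RSV strain A2 in the presence of compound. Plaques were detected by immunostaining after 48 h. Values are the average of at least two testing occasions.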

[2] = Cytotoxicity against human Hep2 cells; format: cell-based; settings: HEp-2 cells
Procedure, shortened: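 Hep2 cells were cultured in parallel with the plaque assays at compound concentrations of 0.01 nM to 100 μM. Viability was read by MTT, CellTox green or CellTiter-Glo.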

[3] = Intrinsic clearance in human liver microsomes preincubated followed by NADPH addition and measured up to 45 mins by LC-MS/MS analysis; format: ADME, Microsome
[4] = Volume of distribution at steady state in CD1 mouse at 1 mg/kg, iv measured after 0.083 to 24 hrs by UHPLC-TOF method; format: ADME, organism-based; settings: in vivo, time 0.083-24 hrs, read-out: Vdss
Procedure, shortened: (§1)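 Male CD-1 mice, acclimatized and individually housed, dosed IV and PO as amorphous-solid suspension. Terminal cardiac-puncture blood into heparinized tubes on wet ice, centrifuged at 4 °C within 15 min; plasma snap-frozen at −20 °C. IV arm sampled 2 min–24 h, oral arm 5 min–24 h. Plasma analysed by UHPLC-quadrupole-TOF MS.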

[5] = Oral bioavailability in CD1 mouse at 10 mg/kg measured after 0.03 to 24 hrs by UHPLC-TOF method; format: ADME, organism-based; settings: in vivo, time 0.03-24 hrs; procedure, shortened: as §1
[6] = system: Human orthopneumovirus; assay: Antiviral activity against Respiratory syncytial virus A2 by Plaque reduction assay; format: functional, organism-based
Procedure, shortened: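 Vero cells were infected with RSV A2 for 48 h with compound at 0.01 nM to 100 μM. Plaques were detected by immunostaining. Values are the average of at least two testing occasions.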

[7] = Half life in CD1 mouse at 10 mg/kg, po measured after 0.083 to 24 hrs by UHPLC-TOF method; format: ADME, organism-based; settings: in vivo, time 0.083-24 hrs
[8] = Tmax in CD1 mouse at 10 mg/kg, po measured after 0.083 to 24 hrs by UHPLC-TOF method; format: ADME, organism-based; settings: in vivo, time 0.083-24 hrs; procedure, shortened: as §1
[9] = biological target: Fusion glycoprotein F0 (Human respiratory syncytial virus A (strain A2), UniProt P03420); assay: Inhibition of Respiratory syncytial virus fusion protein
Procedure, shortened: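 293T cells cotransfected with codon-optimized RSV A2 F plasmid and a GAL4-responsive luciferase reporter, mixed after 24 h with a second 293T population expressing GAL4-NF-κB transactivator. Threefold serial compound dilutions present during mixing; F-mediated fusion read as luciferase after 24 h. IC₅₀ averaged over at least two testing occasions.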

[10] = Clearance in CD1 mouse at 1 mg/kg, iv measured after 0.083 to 24 hrs by UHPLC-TOF method; format: ADME, organism-based; settings: in vivo, time 0.083-24 hrs
[11] = Apparent permeability across basolateral side to apical side in MDCK-MDR1 cells at 10 uM measured at 60 mins by LC-MS/MS analysis; format: ADME, cell-based, Canis lupus familiaris; settings: dog
[12] = Cmax in CD1 mouse at 10 mg/kg, po measured after 0.083 to 24 hrs by UHPLC-TOF method; format: ADME, organism-based; design: route oral, time 0.083-24 hrs, dose 10 mg/kg; settings: in vivo
[13] = Intrinsic clearance in Sprague-Dawley rat liver microsomes preincubated followed by NADPH addition and measured up to 45 mins by LC-MS/MS analysis; format: ADME, Microsome
[14] = Intrinsic clearance in Beagle dog liver microsomes preincubated followed by NADPH addition and measured up to 45 mins by LC-MS/MS analysis; format: ADME, Canis lupus familiaris, Microsome
[15] = Cytotoxicity against human HepG2 cells by MTT assay; format: cell-based
Procedure, shortened: (§2)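 Viability was assessed by MTT after culture with compound at 0.01 nM to 100 μM, run in parallel with plaque reduction assays. Values are the average of at least two testing occasions.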

[16] = system: Human orthopneumovirus; assay: Antiviral activity against Respiratory syncytial virus A2 infected in African green monkey Vero cells by Plaque reduction assay; format: functional, organism-based
[17] = Half life in Beagle dog liver microsomes preincubated followed by NADPH addition and measured up to 45 mins by LC-MS/MS analysis
[18] = Thermodynamic solubility in PBS at 1 to 100 uM at pH 7.4 by HPLC-UV method; format: physicochemical; settings: dose 1-100 µM, read-out: Therm_solubility
[19] = Half life in human liver microsomes preincubated followed by NADPH addition and measured up to 45 mins by LC-MS/MS analysis; format: ADME, Microsome
[20] = system: Human orthopneumovirus; assay: Antiviral activity against Respiratory syncytial virus A2 infected in human Huh7 cells by Plaque reduction assay; format: functional, organism-based; settings: A2, Huh-7
Procedure, shortened: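 Huh-7 cells were infected with RSV strain A2 in the presence of compound. Values are the average of at least two testing occasions.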

[21] = Half life in Sprague-Dawley rat liver microsomes preincubated followed by NADPH addition and measured up to 45 mins by LC-MS/MS analysis; format: ADME, Microsome
[22] = Apparent permeability across apical to basolateral side in MDCK-MDR1 cells at 10 uM measured at 60 mins by LC-MS/MS analysis; format: ADME, cell-based, Canis lupus familiaris; settings: dog, MDCK-MDR1
[23] = Efflux ratio of apparent permeability in MDCK-MDR1 cells at 10 uM measured at 60 mins by LC-MS/MS analysis; format: ADME, cell-based, Canis lupus familiaris; settings: dog, MDCK-MDR1
[24] = Cytotoxicity against African green monkey Vero cells by MTT assay; format: cell-based; settings: chlorocebus sabaeus; procedure, shortened: as §2

Fusion glycoprotein F0, sequence (P03420 26-109 limits assumed): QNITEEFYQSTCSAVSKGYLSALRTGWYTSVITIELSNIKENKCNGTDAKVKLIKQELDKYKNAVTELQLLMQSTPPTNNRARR
Fusion glycoprotein F0, sequence (P03420 137-574 limits assumed): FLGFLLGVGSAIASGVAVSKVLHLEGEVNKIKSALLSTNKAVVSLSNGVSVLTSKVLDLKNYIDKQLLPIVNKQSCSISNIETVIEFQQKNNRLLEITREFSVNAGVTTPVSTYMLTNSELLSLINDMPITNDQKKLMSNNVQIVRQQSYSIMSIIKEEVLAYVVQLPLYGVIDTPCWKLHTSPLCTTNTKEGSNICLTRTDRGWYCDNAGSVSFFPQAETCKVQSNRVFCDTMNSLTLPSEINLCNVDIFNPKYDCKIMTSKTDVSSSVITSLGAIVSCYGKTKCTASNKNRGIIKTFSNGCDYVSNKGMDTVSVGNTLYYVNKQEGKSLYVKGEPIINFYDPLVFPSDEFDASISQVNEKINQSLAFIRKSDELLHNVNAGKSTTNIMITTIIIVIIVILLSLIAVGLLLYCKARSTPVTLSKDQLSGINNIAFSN

EC50 [1]: 0.0137 µM
Structure (SMILES): NC(=O)c1ccc2c(c1)nc(CN1C(=O)C3(CC3)c3ccc(F)cc31)n2CCCC(F)(F)F
CC50 [2]: > 20 µM

Structure (SMILES): CC(C)CCn1c(CN2C(=O)C3(CC3)c3cccnc32)nc2cc(CN)ccc21
intrinsic clearance (CLint) [3]: 177 µL/min
Vd [4]: 4.5 L/kg
bioavailability [5]: 18.1%
EC50 [6]: 0.0041 µM
half-life [7]: 1 h
Tmax [8]: 2 h
IC50 [9]: 0.0009 µM
clearance [10]: 81.1 mL/min/kg
Papp B→A at 1 h, 10 µM [11]: 0.1 ×10⁻⁶ cm/s
Cmax [12]: 200 ng/mL
Microsomal intrinsic clearance [13]: 328 µL/min
intrinsic clearance [14]: 71.3 µL/min

EC50 [16]: 10.2 µM
Structure (SMILES): O=C(O)c1ccc2c(c1)nc(CN1C(=O)C3(CC3)c3ccc(F)cc31)n2CCCC(F)(F)F
CC50 [15]: > 25 µM

half-life [17]: 4.6 h
intrinsic clearance (CLint) [3]: 4.6 µL/min
Vd [4]: 3.8 L/kg
bioavailability [5]: 4.4%
solubility thermodynamic [18]: 313 µM (≈ 136 µg/mL)
half-life [7]: 0.9 h
Tmax [8]: 0.1 h
half-life [19]: 5 h
clearance [10]: 82.7 mL/min/kg
Papp B→A at 1 h, 10 µM [11]: 2.8 ×10⁻⁶ cm/s
EC50 [20]: 0.0016 µM
Cmax [12]: 47.8 ng/mL
half-life [21]: 2.45 h
Papp A→B at 1 h, 10 µM [22]: 0.1 ×10⁻⁶ cm/s
Microsomal intrinsic clearance [13]: 9.4 µL/min
intrinsic clearance [14]: 5.02 µL/min
efflux ratio at 1 h, 10 µM [23]: 21
Structure (SMILES): NCc1ccc2c(c1)nc(CN1C(=O)C3(CC3)c3ccc(F)cc31)n2C1CCC(O)CC1 (stereo unspecified)
CC50 [15]: > 25 µM

EC50 [16]: 14 µM
Structure (SMILES): CC(C)CCn1c(CN2C(=O)C3(CCCC3)Cc3ccccc32)nc2cc(CN)ccc21
CC50 [24]: 11.5 µM

EC50 [16]: 3.64 µM
Structure (SMILES): CS(=O)(=O)c1ccc2c(c1)nc(CN1C(=O)C3(CC3)c3ccc(F)cc31)n2CCCC(F)(F)F
CC50 [15]: > 25 µM

EC50 [16]: 0.0254 µM
Structure (SMILES): CC(C)CCn1c(CN2C(=O)C3(CC3)c3cc(Cl)ccc32)nc2cc(CN)ccc21
CC50 [24]: 0.71 µM

EC50 [1]: 0.0211 µM
Structure (SMILES): N=C(N)NCc1ccc2c(c1)nc(CN1C(=O)C3(CC3)c3ccc(F)cc31)n2CCCC(F)(F)F
CC50 [2]: > 20 µM

EC50 [16]: 2.38 µM
Structure (SMILES): CC(C)CCn1c(CN2C(=O)C3(CC3)c3cccc(Cl)c32)nc2cc(CN)ccc21
CC50 [24]: 21.7 µM

EC50 [16]: 0.454 µM
Structure (SMILES): CCNC(=N)c1ccc2c(c1)nc(CN1C(=O)C3(CC3)c3ccc(F)cc31)n2CCCC(F)(F)F
CC50 [15]: > 25 µM

EC50 [16]: 0.181 µM
Structure (SMILES): CC(C)CCn1c(CN2C(=O)C3(CC3)c3c(Cl)cccc32)nc2cc(CN)ccc21
CC50 [24]: 5.2 µM

intrinsic clearance (CLint) [3]: 3.78 µL/min
solubility thermodynamic [18]: 2600 µM (≈ 1180 µg/mL)
Papp B→A at 1 h, 10 µM [11]: 0.79 ×10⁻⁶ cm/s
EC50 [20]: 0.0057 µM
Papp A→B at 1 h, 10 µM [22]: 0.24 ×10⁻⁶ cm/s
Microsomal intrinsic clearance [13]: 3.63 µL/min
intrinsic clearance [14]: 5.34 µL/min
efflux ratio at 1 h, 10 µM [23]: 3.26
Structure (SMILES): CS(=O)(=O)CCCn1c(CN2C(=O)C3(CC3)c3ccc(F)cc32)nc2cc(CN)ccc21
CC50 [15]: > 25 µM

Structure (SMILES): CC(C)CCn1c(CN2C(=O)C3(CC3)c3ccncc32)nc2cc(CN)ccc21
EC50 [6]: 0.0021 µM
IC50 [9]: 0.0009 µM

EC50 [20]: 0.0036 µM
Structure (SMILES): NCc1ccc2c(c1)nc(CN1C(=O)C3(CC3)c3ccc(F)cc31)n2CCCCO
CC50 [15]: > 25 µM
